ChEMBL document CHEMBL4325893, “Synthesis and antibacterial profiles of targeted triclosan derivatives” (2019)
≈ marks a conversion by molar mass, not a printed value.

Legend:
Bacillus cereus = assay: Antibacterial activity against Bacillus cereus ATCC 14579 after 18 hrs; assay type: functional; settings: ATCC 14579, 18 h
Outline: (§1)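 Broth microdilution in Nutrient Broth No. 2; stocks in ethanol diluted to 0.01–128 µg/ml (triclosan) or 0.25–256 µg/ml (glycosides). Overnight 37 °C NB2 cultures diluted 1 in 10^4 in saline and added to the dilutions. Incubation at 37 °C with agitation, OD read every 15 min; MIC is the lowest concentration preventing any OD rise after 18 h.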

Escherichia coli [1] = assay: Antibacterial activity against Escherichia coli ATCC 8739 after 18 hrs; assay type: functional; settings: ATCC 8739, 18 h; outline: as §1
Proteus vulgaris = assay: Antibacterial activity against Proteus vulgaris OCC 195 after 18 hrs; assay type: functional; settings: OCC 195, 18 h; outline: as §1
Enterococcus faecalis [2] = assay: Antibacterial activity against Enterococcus faecalis ATCC 29212 after 18 hrs; assay type: functional; settings: ATCC 29212, 18 h; outline: as §1
[3] = Antibacterial activity against Enterobacter cloacae ATCC 13047 after 18 hrs; assay type: functional, Enterobacter cloacae subsp. cloacae; settings: ATCC 13047, 18 h; outline: as §1
[4] = test system: Salmonella enterica subsp. enterica serovar Abony; assay: Antibacterial activity against Salmonella enterica subspecies enterica serotype Abony NCTC 6017 after 18 hrs; assay type: functional; settings: NCTC 6017, 18 h; outline: as §1
[5] = Antibacterial activity against Salmonella enterica subspecies enterica serotype Pullorum OCC 273 after 18 hrs; assay type: functional, Salmonella enterica subsp. enterica serovar Pullorum; settings: OCC 273, 18 h; outline: as §1
Citrobacter freundii = assay: Antibacterial activity against Citrobacter freundii 8090 after 18 hrs; assay type: functional; settings: Citrobacter freundii, 8090, 18 h; outline: as §1
Staphylococcus aureus [6] = assay: Antibacterial activity against Staphylococcus aureus ATCC 29213 after 18 hrs; assay type: functional; settings: ATCC 29213, 18 h; outline: as §1
[7] = Antibacterial activity against Salmonella enterica subspecies enterica serotype Poona NCTC 4840 after 18 hrs; assay type: functional, Salmonella enterica subsp. enterica serovar Poona; settings: NCTC 4840, 18 h; outline: as §1
Escherichia hermannii = assay: Antibacterial activity against Escherichia hermannii 33650 after 18 hrs; assay type: functional; settings: Atlantibacter hermannii, 33650, 18 h; outline: as §1
Pseudomonas aeruginosa = assay: Antibacterial activity against Pseudomonas aeruginosa ATCC 27853 after 18 hrs; assay type: functional; settings: ATCC 27853, 18 h; outline: as §1
Escherichia coli [8] = assay: Antibacterial activity against Escherichia coli NCTC 13216 after 18 hrs; assay type: functional; settings: NCTC 13216, 18 h; outline: as §1
[9] = test system: Staphylococcus epidermidis; assay: Antibacterial activity against Staphylococcus epidermidis ATCC 12228 after 18 hrs; assay type: functional; settings: ATCC 12228, 18 h; outline: as §1
Staphylococcus aureus [10] = assay: Antibacterial activity against Staphylococcus aureus ATCC 9144 after 18 hrs; assay type: functional; settings: ATCC 9144, 18 h; outline: as §1
[11] = Antibacterial activity against Salmonella enterica subspecies enterica serotype Infantis OCC 2133 after 18 hrs; assay type: functional, Salmonella enterica subsp. enterica serovar Infantis; settings: OCC 2133, 18 h; outline: as §1
Escherichia coli [12] = assay: Antibacterial activity against Escherichia coli OCC 122 after 18 hrs; assay type: functional; settings: OCC 122, 18 h; outline: as §1
Escherichia coli [13] = assay: Antibacterial activity against Escherichia coli ATCC 11775 after 18 hrs; assay type: functional; outline: as §1
[14] = Antibacterial activity against Salmonella enterica subspecies enterica serotype Indiana OCC 597 after 18 hrs; assay type: functional, Salmonella enterica subsp. enterica serovar Indiana; settings: OCC 597, 18 h; outline: as §1
[15] = Antibacterial activity against Salmonella enterica subspecies enterica serotype Nottingham NCTC 7832 after 18 hrs; assay type: functional, Salmonella enterica subsp. enterica serovar Nottingham; settings: NCTC 7832, 18 h; outline: as §1
Cronobacter sakazakii = assay: Antibacterial activity against Cronobacter sakazakii 29544 after 18 hrs; assay type: functional; settings: Cronobacter sakazakii, 29544, 18 h; outline: as §1
Enterococcus faecalis [16] = assay: Antibacterial activity against Enterococcus faecalis ATCC 33186 after 18 hrs; assay type: functional; settings: ATCC 33186, 18 h; outline: as §1
Streptococcus agalactiae = assay: Antibacterial activity against Streptococcus agalactiae OCC 182 after 18 hrs; assay type: functional; settings: OCC 182, 18 h
Outline: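 Broth microdilution in Nutrient Broth No. 2. Ethanol stocks were diluted in broth to 0.01–128 µg/ml for triclosan and 0.25–256 µg/ml for glycosides. Overnight 37°C NB2 cultures were diluted 1 in 10^4 in saline and added to the wells. Plates were incubated at 37°C with OD read every 15 min after agitation. MIC was the lowest concentration giving no OD increase at 18 h.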

Staphylococcus aureus [17] = assay: Antibacterial activity against Staphylococcus aureus ATCC 6538P after 18 hrs; assay type: functional; outline: as §1
[18] = Antibacterial activity against Salmonella enterica subspecies enterica serotype Virchow NCTC 5742 after 18 hrs; assay type: functional, Salmonella enterica subsp. enterica serovar Virchow; settings: NCTC 5742, 18 h; outline: as §1
[19] = Antibacterial activity against Salmonella enterica subspecies enterica serotype Dublin OCC 627 after 18 hrs; assay type: functional, Salmonella enterica subsp. enterica serovar Dublin; settings: OCC 627, 18 h; outline: as §1
Staphylococcus aureus [20] = assay: Antibacterial activity against Staphylococcus aureus OCC 106 after 18 hrs; assay type: functional; settings: OCC 106, 18 h; outline: as §1
[21] = test system: Staphylococcus epidermidis; assay: Antibacterial activity against Staphylococcus epidermidis ATCC 14990 after 18 hrs; assay type: functional; settings: ATCC 14990, 18 h; outline: as §1

**Q.** With `OC[C@H]1O[C@H](Oc2cc(Cl)ccc2Oc2ccc(Cl)cc2Cl)[C@H](O)[C@@H](O)[C@H]1O` as the compound, how does the MIC (Bacillus cereus) read?
**A.** Its MIC is over 256 µg/mL.

**Q.** And the MIC (Escherichia coli [1])?
**A.** The MIC was 16 to 64 µg/mL (≈ 35.4 to 142 µM).

**Q.** And the MIC (Proteus vulgaris)?
**A.** The MIC was 64 µg/mL (≈ 142 µM).

**Q.** What about the MIC (Enterococcus faecalis [2]) of the same compound?
**A.** The MIC was over 256 µg/mL.

**Q.** What about the MIC [3] of the same compound?
**A.** Its MIC is 32 µg/mL (≈ 70.8 µM).

**Q.** And the MIC [4]?
**A.** The MIC was 32 to 64 µg/mL (≈ 70.8 to 142 µM).

**Q.** And the MIC [5]?
**A.** The MIC was 32 to 64 µg/mL (≈ 70.8 to 142 µM).

**Q.** What about the MIC (Citrobacter freundii) of the same compound?
**A.** The MIC was 64 µg/mL (≈ 142 µM).

**Q.** What about the MIC (Staphylococcus aureus [6]) of the same compound?
**A.** The MIC was 8 to 16 µg/mL (≈ 17.7 to 35.4 µM).

**Q.** What about the MIC [7] of the same compound?
**A.** Its MIC is 32 to 64 µg/mL (≈ 70.8 to 142 µM).

**Q.** What about the MIC (Escherichia hermannii) of the same compound?
**A.** Its MIC is 32 µg/mL (≈ 70.8 µM).

**Q.** What about the MIC (Pseudomonas aeruginosa) of the same compound?
**A.** The MIC was over 256 µg/mL.

**Q.** And the MIC (Escherichia coli [8])?
**A.** Its MIC is 16 to 64 µg/mL (≈ 35.4 to 142 µM).

**Q.** And the MIC [9]?
**A.** The MIC was 8 to 32 µg/mL (≈ 17.7 to 70.8 µM).

**Q.** And the MIC (Staphylococcus aureus [10])?
**A.** Its MIC is 8 to 16 µg/mL (≈ 17.7 to 35.4 µM).

**Q.** What about the MIC [11] of the same compound?
**A.** The MIC was 32 to 64 µg/mL (≈ 70.8 to 142 µM).

**Q.** And the MIC (Escherichia coli [12])?
**A.** The MIC was 16 to 64 µg/mL (≈ 35.4 to 142 µM).

**Q.** And the MIC (Escherichia coli [13])?
**A.** Its MIC is 16 to 64 µg/mL (≈ 35.4 to 142 µM).

**Q.** And the MIC [14]?
**A.** Its MIC is 32 to 64 µg/mL (≈ 70.8 to 142 µM).

**Q.** What about the MIC [15] of the same compound?
**A.** Its MIC is 32 to 64 µg/mL (≈ 70.8 to 142 µM).

**Q.** And the MIC (Cronobacter sakazakii)?
**A.** The MIC was 128 µg/mL (≈ 283 µM).

**Q.** What about the MIC (Enterococcus faecalis [16]) of the same compound?
**A.** Its MIC is over 256 µg/mL.

**Q.** What about the MIC (Streptococcus agalactiae) of the same compound?
**A.** Its MIC is over 256 µg/mL.

**Q.** And the MIC (Staphylococcus aureus [17])?
**A.** Its MIC is 8 to 16 µg/mL (≈ 17.7 to 35.4 µM).

**Q.** And the MIC [18]?
**A.** The MIC was 32 to 64 µg/mL (≈ 70.8 to 142 µM).

**Q.** What about the MIC [19] of the same compound?
**A.** Its MIC is 32 to 64 µg/mL (≈ 70.8 to 142 µM).

**Q.** What about the MIC (Staphylococcus aureus [20]) of the same compound?
**A.** Its MIC is 8 to 16 µg/mL (≈ 17.7 to 35.4 µM).

**Q.** And the MIC [21]?
**A.** The MIC was 8 to 32 µg/mL (≈ 17.7 to 70.8 µM).
